Article PMC2978023 (Journal of immunology (Baltimore, Md. : 1950), 2008)
Where “and” joins values, the source holds several entries; their conditions need not be identical. Equal entries are not always repeated.

How the values were obtained:
αM subunit on K562 cells = test: Soluble ligand binding to K562 cells expressing αM, FACS; set-up: species or system human; conditions: 40 min, 37 °C
Outline: (§1)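 Transiently transfected K562 cells were incubated with soluble Alexa 488-labelled Plg or Ang(1–4) for 40 min at 37°C in HBSS containing 1 mM CaCl₂ and 1 mM MgCl₂. Cells were washed twice and bound ligand was quantified by FACS; three independent experiments. For inhibition, cells were pretreated for 20 min at 37°C with function-blocking anti-αM or anti-β2 mAbs (20 μg/ml) or NIF (20 nM).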

Akt [1] = test: Akt phosphorylation in PMNs, Western blot; assay type: cell-based, human; conditions: PMN stimulated with 1 nM PMA, 30 min, 37 °C; proteins 1 μM, peptides 100 μM
Outline: (§2)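 Human PMNs stimulated with 1 nM PMA were incubated with ligands for 30 min at 37°C in HBSS with 1 mM CaCl₂, 1 mM MgCl₂, 0.1% BSA, pH 7.4. Cells were lysed in ice-cold Tris/EDTA/detergent buffer with phosphatase and protease inhibitors. Equal protein was immunoblotted for phospho- and total Akt or ERK1/2, with actin. Inhibition arm: 20 min pretreatment at 37°C with 10 μM Akt inhibitor, 50 μM PD98059, 50 nM NIF, or F(ab′)₂ anti-αM or anti-MHC-1 (20 μg/ml), then 1 μM Plg.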

apoptotic PMNs = test: Competition with annexin V-FITC binding to apoptotic PMNs; assay type: cell-based, human; conditions: 0–10 μM, data not shown
caspase-3 [2] = test: Caspase-3 cleavage in K562 cell lysates, Western blot; assay type: cell-based, human; conditions: K562 αMβ2 transfectants, 24 h, 37 °C; proteins 1 μM, peptides 100 μM
Bax [3] = test: Bax cleavage in K562 cell lysates, Western blot; assay type: cell-based, human; conditions: K562 αMβ2 transfectants, 24 h, 37 °C; proteins 1 μM, peptides 100 μM
Bax [4] = test: Bax cleavage in PMN lysates, Western blot; assay type: cell-based, human; conditions: PMN lysate, 16 h; proteins 1 μM, peptides 100 μM; six donors
β2 subunit on K562 cells = test: Soluble ligand binding to K562 cells expressing β2, FACS; set-up: species or system human; conditions: 40 min, 37 °C
Outline: as §1

[5] = test system: αM^(Ile316→Gly)β2 on K562 cells; test: Adhesion of K562 cells expressing αM^; assay type: cell-based, human; conditions: K562 αM^(Ile316→Gly)β2, data not shown
[6] = test system: mock-transfected K562 cells; test: Apoptosis of mock-transfected K562 cells, annexin V, FACS; assay type: cell-based, human; conditions: 16 h, 37 °C; proteins 1 μM, peptides 100 μM; no ligand 81 ± 8; mean ± SEM, n = 5
αMβ2 = αMβ2 clustering on PMNs, fluorescence microscopy; assay type: cell-based, human; conditions: 4 h, 37 °C; proteins 1 μM, peptides 100 μM; anti-αM OKMI staining; four donors
Outline: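 Human PMNs were exposed to ligands (proteins 1 μM, peptides 100 μM) for 4 h at 37°C, or to 1 μM Plg together with clustering inhibitors at the final concentrations used in apoptosis assays. Cells were fixed in 4% paraformaldehyde and stained with anti-αM mAb OKMI plus Alexa 488 goat anti-mouse IgG. They were cytospun, mounted and imaged by fluorescence microscopy (×40/0.7 NA); PMNs came from four donors.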

Akt [7] = test: Akt phosphorylation in transfected K562 cells, Western blot; assay type: cell-based, human; conditions: 37 °C
Outline: (§3)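 Transiently transfected K562 cells (αM, β2, αMβ2 or mock) were exposed to ligands for 30 min at 37°C and lysed in ice-cold buffer. Equal protein was run on SDS-PAGE and blotted with the PathScan Multiplex Western Cocktail I, then reprobed for total ERK1/2; blots shown are representative of three experiments.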

ERK1/2 [8] = test: ERK1/2 phosphorylation in transfected K562 cells, Western blot; assay type: cell-based, human; conditions: 37 °C
Outline: as §3

[9] = target: recombinant purified integrin αMβ2 (Homo sapiens, UniProt P05107+P11215); test: Solid-phase binding to purified αMβ2; conditions: higher for Plg than for Ang(1–4)
Outline: (§4)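 Purified recombinant αMβ2, αM or β2 (from HEK293 lines) was coated overnight at 4°C in TBS with 10 mM n-octyl-β-D-glucopyranoside and postcoated with 0.5% PVP for 1 h at 37°C. Biotinylated Plg or Ang(1–4) (0–10 μM) was bound for 2 h at 37°C in the same buffer plus 1 mM CaCl₂/MgCl₂. Binding was detected with alkaline phosphatase–avidin and pNPP at A405. Kd came from a one-site binding fit.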

caspase-8 [10] = test: Caspase-8 cleavage in K562 cell lysates, Western blot; assay type: cell-based, human; conditions: K562 αMβ2 transfectants, 24 h, 37 °C; proteins 1 μM, peptides 100 μM
human PMNs = conditions: Plg 1 μM, 16 h, 37 °C; media alone 90 ± 21; mean ± SEM, n = 6
ERK1/2 [11] = test: ERK1/2 phosphorylation in PMNs, Western blot; assay type: cell-based, human; conditions: PMN stimulated with 1 nM PMA, 30 min, 37 °C; proteins 1 μM, peptides 100 μM
Outline: as §2

[12] = target: recombinant purified β2 subunit (Homo sapiens, UniProt P05107); test: Solid-phase binding to purified β2 subunit; conditions: solid-phase binding, αM versus β2
Outline: as §4

caspase-3 [13] = test: Caspase-3 cleavage in PMN lysates, Western blot; assay type: cell-based, human; conditions: PMN lysate, 16 h; proteins 1 μM, peptides 100 μM; six donors
αMβ2 on K562 cells = test: Soluble ligand binding to K562 cells expressing αMβ2, FACS; set-up: species or system human; conditions: 40 min, 37 °C
Outline: as §1

caspase-8 [14] = test: Caspase-8 cleavage in PMN lysates, Western blot; assay type: cell-based, human; conditions: PMN lysate, 16 h; proteins 1 μM, peptides 100 μM; six donors

Sequence of recombinant purified β2 subunit (P05107 23-769): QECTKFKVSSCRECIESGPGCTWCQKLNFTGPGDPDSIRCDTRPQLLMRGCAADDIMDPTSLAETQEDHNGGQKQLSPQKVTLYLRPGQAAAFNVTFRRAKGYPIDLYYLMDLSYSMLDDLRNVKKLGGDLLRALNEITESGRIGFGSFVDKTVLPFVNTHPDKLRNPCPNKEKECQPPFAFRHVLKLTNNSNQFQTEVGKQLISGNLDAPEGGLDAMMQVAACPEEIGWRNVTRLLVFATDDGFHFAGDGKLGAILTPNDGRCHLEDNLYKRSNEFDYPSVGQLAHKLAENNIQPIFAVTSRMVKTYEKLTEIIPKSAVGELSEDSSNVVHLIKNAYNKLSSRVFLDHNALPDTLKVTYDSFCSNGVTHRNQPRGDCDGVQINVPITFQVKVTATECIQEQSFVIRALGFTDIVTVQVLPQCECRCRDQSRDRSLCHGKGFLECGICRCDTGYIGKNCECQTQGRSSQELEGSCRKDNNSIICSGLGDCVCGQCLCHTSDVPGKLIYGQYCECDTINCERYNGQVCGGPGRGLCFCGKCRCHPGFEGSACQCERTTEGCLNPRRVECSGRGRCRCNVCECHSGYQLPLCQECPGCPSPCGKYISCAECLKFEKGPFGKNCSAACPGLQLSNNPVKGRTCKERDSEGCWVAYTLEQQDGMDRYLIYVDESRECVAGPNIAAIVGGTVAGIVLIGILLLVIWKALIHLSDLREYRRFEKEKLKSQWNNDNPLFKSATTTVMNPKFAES
Sequence of recombinant purified integrin αMβ2 (P05107 23-769, other chains not shown): as the sequence (P05107 23-769) above

With plasminogen [Plg] the “soluble ligand binding, αM cells (in words)” value (αM subunit on K562 cells) was “bound both ligands”, the Akt phosphorylation (Akt [1]) was “robust Akt phosphorylation” and the “competition with annexin V-FITC binding” value (apoptotic PMNs) was “did not compete with annexin V-FITC binding at any concentration tested”. For the same substance, the “caspase-3 cleavage product, αMβ2 cells” value (caspase-3 [2]) was “not detected”, the “Bax cleavage product, αMβ2 cells” value (Bax [3]) was “not detected” and the “22-kDa Bax fragment” value (Bax [4]) was “absent”. The “soluble ligand binding, β2 cells (in words)” value (β2 subunit on K562 cells) was “bound soluble Plg”, the “adhesion to Plg versus wild type” value [5] was “enhanced adhesion to Plg” and the “K562 early/late apoptosis (% annexin V+ cells), mock” value [6] was 78 ± 10%. The “αMβ2 macroclusters on PMN surface” value (αMβ2) was “detected”, the “Akt phosphorylation, αM, β2 and mock cells” value (Akt [7]; K562 expressing αM or β2, or mock-transfected, 30 min) was “not in K562 cells expressing the individual αM or β2 subunits (Fig. 6A) or mock-transfected cells” and the “Akt activation, tailless and chimeric αMβ2” value (Akt [7]; K562 expressing αM(1119Δ)β2, αMβ2(728Δ) or αM/αLβ2, Plg, 30 min) was “no Akt activation could be detected”. For the same substance, the “Akt phosphorylation, αMβ2 cells” value (Akt [7]; K562 expressing αMβ2, 30 min) was “robust Akt phosphorylation”, the “ERK1/2 activation, αM cells” value (ERK1/2 [8]; K562 expressing αM, 30 min) was “strongly induced” and the “ERK1/2 activation, αMβ2 cells” value (ERK1/2 [8]; K562 expressing αMβ2, 30 min) was “strongly induced”. For the same substance, the “ERK1/2 phosphorylation, mock and β2 cells” value (ERK1/2 [8]; K562 mock or expressing β2, 30 min) was “poorly induced”, the “affinity of αMβ2 for Plg relative to Ang(1–4)” value [9] was ~ 10 fold and the “caspase-8 cleavage product, αMβ2 cells” value (caspase-8 [10]) was “not detected”. The “PMN early/late apoptosis (% annexin V+ cells), Plg alone” value (human PMNs) was 32 ± 10% and 32 ± 105%, the ERK1/2 activation (ERK1/2 [11]) was “induced ERK1/2 activation” and the “recognition by individual integrin subunits (in words)” value [12] was “interacted with the individual αM and β2 subunits with similar affinities”. The “18-kDa caspase-3 fragment” value (caspase-3 [13]) was “absent”, the “soluble ligand binding, αMβ2 cells (in words)” value (αMβ2 on K562 cells) was “bound both ligands” and the caspase-8 fragment (caspase-8 [14]) was “absent”.
